From ChEMBL document CHEMBL1944546, “Structure-activity relationships of novel alkylides: 3-O-arylalkyl clarithromycin derivatives with improved antibacterial activities” (2012)
Converted amounts (≈) assume the structure as drawn.

Tests used:
Streptococcus pyogenes [1] = experiment: Antibacterial activity against constitutive MLS-resistant Streptococcus pyogenes A 2 by broth microdilution method; assay type: functional
Outline: (§1)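 MIC by broth microdilution following CLSI (2010) recommendations, using clinical isolates identified by 16S rDNA sequencing and labelled by genotype and phenotype. S. aureus ATCC 29213 and S. pneumoniae ATCC 49619 were run as control strains, and azithromycin, clarithromycin and 3-OH-clarithromycin were tested as reference agents.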

Streptococcus pneumoniae [2] = experiment: Antibacterial activity against efflux,penicillin-susceptible Streptococcus pneumoniae PU 09 by broth microdilution method; assay type: functional
Outline: (§2)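 MIC read by broth microdilution following CLSI (2010) guidance. The clinical isolates were identified by 16S rDNA sequencing and labelled by genotype and phenotype. S. aureus ATCC 29213 and S. pneumoniae ATCC 49619 were the control strains. Azithromycin, clarithromycin and 3-OH-clarithromycin were run as reference compounds.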

Streptococcus pneumoniae [3] = experiment: Antibacterial activity against penicillin-susceptible, constitutive MLS-resistant Streptococcus pneumoniae PU 27 by broth microdilution method; assay type: functional; outline: as §1
[4] = tested on: Staphylococcus haemolyticus; experiment: Antibacterial activity against methicillin-resistant, coagulase-negative, constitutive MLS-resistant Staphylococcus haemolyticus PU 19 by broth microdilution method; assay type: functional; outline: as §1
Staphylococcus aureus [5] = experiment: Antibacterial activity against erythromycin-susceptible Staphylococcus aureus ATCC 29213 by broth microdilution method; assay type: functional; outline: as §2
Staphylococcus aureus [6] = experiment: Antibacterial activity against methicillin-, inducible MLS-resistant Staphylococcus aureus PU 32 by broth microdilution method
Streptococcus pneumoniae [7] = experiment: Antibacterial activity against penicillin-, constitutive MLS-resistant Streptococcus pneumoniae PU 11 by broth microdilution method; assay type: functional; outline: as §1
[8] = tested on: Staphylococcus epidermidis; experiment: Ratio of MIC for clarithromycin to compound for methicillin-susceptible, inducible MLS-resistant Staphylococcus epidermidis E1 by broth microdilution method; assay type: functional
[9] = tested on: Staphylococcus epidermidis; experiment: Ratio of MIC for azithromycin to compound for methicillin-susceptible, inducible MLS-resistant Staphylococcus epidermidis E1 by broth microdilution method; assay type: functional
[10] = tested on: Staphylococcus epidermidis; experiment: Antibacterial activity against methicillin-susceptible, inducible MLS-resistant Staphylococcus epidermidis E1 by broth microdilution method; assay type: functional; outline: as §1
Staphylococcus aureus [11] = experiment: Antibacterial activity against methicillin-susceptible, inducible MLS-resistant Staphylococcus aureus PU 64 by broth microdilution method; assay type: functional; outline: as §1
Staphylococcus hominis [12] = experiment: Antibacterial activity against methicillin-resistant, coagulase-negative, inducible MLS-resistant Staphylococcus hominis E3 by broth microdilution method; assay type: functional; outline: as §1
Streptococcus pneumoniae [13] = experiment: Antibacterial activity against erythromycin-susceptible Streptococcus pneumoniae ATCC 49619 by broth microdilution method; assay type: functional; outline: as §2
Staphylococcus aureus [14] = experiment: Antibacterial activity against methicillin-, constitutive MLS-resistant […] by broth microdilution method; assay type: functional; outline: as §1
Streptococcus pyogenes [15] = experiment: Antibacterial activity against erythromycin-susceptible Streptococcus pyogenes A 3 by broth microdilution method; assay type: functional; outline: as §2
[16] = tested on: Streptococcus dysgalactiae; experiment: Antibacterial activity against efflux, erythromycin-resistant Streptococcus dysgalactiae A 1 by broth microdilution method; assay type: functional; outline: as §1
[17] = tested on: Staphylococcus epidermidis; experiment: Antibacterial activity against methicillin-resistant, constitutive MLS-resistant Staphylococcus epidermidis E2 by broth microdilution method; assay type: functional; outline: as §1
Staphylococcus hominis [18] = experiment: Ratio of MIC for clarithromycin to compound for methicillin-resistant, coagulase-negative, inducible MLS-resistant Staphylococcus hominis E3 by broth microdilution method; assay type: functional
Outline: (§3)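 MICs of the test compounds and of the reference macrolides (azithromycin, clarithromycin) were determined side by side by broth microdilution following CLSI (2010). The clinical isolates were identified by 16S rDNA sequencing and labelled by genotype and phenotype. S. aureus ATCC 29213 and S. pneumoniae ATCC 49619 served as control strains.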

Staphylococcus hominis [19] = experiment: Ratio of MIC for azithromycin to compound for methicillin-resistant, coagulase-negative, inducible MLS-resistant Staphylococcus hominis E3 by broth microdilution method; assay type: functional; outline: as §3
[20] = tested on: Streptococcus dysgalactiae; experiment: Ratio of MIC for clarithromycin to compound for efflux, erythromycin-resistant Streptococcus dysgalactiae A 1 by broth microdilution method; assay type: functional; outline: as §3
Staphylococcus aureus [21] = experiment: Antibacterial activity against methicillin-, inducible MLS-resistant […] by broth microdilution method; assay type: functional; outline: as §1
Streptococcus pneumoniae [22] = experiment: Ratio of MIC for clarithromycin to compound for efflux,penicillin-susceptible Streptococcus pneumoniae PU 09 by broth microdilution method; assay type: functional; outline: as §3
[23] = tested on: Streptococcus dysgalactiae; experiment: Ratio of MIC for azithromycin to compound for efflux, erythromycin-resistant Streptococcus dysgalactiae A 1 by broth microdilution method; assay type: functional; outline: as §3
Streptococcus pneumoniae [24] = experiment: Ratio of MIC for azithromycin to compound for efflux,penicillin-susceptible Streptococcus pneumoniae PU 09 by broth microdilution method; assay type: functional; outline: as §3

Structure (SMILES) | MIC (Streptococcus pyogenes [1]) | MIC (Streptococcus pneumoniae [2]) | MIC (Streptococcus pneumoniae [3]) | MIC [4] | MIC (Staphylococcus aureus [5]) | MIC (Staphylococcus aureus [6]) | MIC (Streptococcus pneumoniae [7]) | Ratio [8] | Ratio [9] | MIC [10] | MIC (Staphylococcus aureus [11]) | MIC (Staphylococcus hominis [12]) | MIC (Streptococcus pneumoniae [13]) | MIC (Staphylococcus aureus [14]) | MIC (Streptococcus pyogenes [15]) | MIC [16] | MIC [17] | also measured
CC[C@H]1OC(=O)[C@H](C)[C@@H](O/C=C\Cc2cncnc2)[C@H](C)[C@@H](O[C@@H]2O[C@H](C)C[C@H](N(C)C)[C@H]2O)[C@](C)(OC)C[C@@H](C)C(=O)[C@H](C)[C@@H](O)[C@]1(C)O | > 256 µg/mL | 1 µg/mL (≈ 1.41 µM) | 32 µg/mL (≈ 45.2 µM) | > 256 µg/mL | 8 µg/mL (≈ 11.3 µM) | 4 µg/mL (≈ 5.65 µM) | > 256 µg/mL | >16 | >16 | 4 µg/mL (≈ 5.65 µM) | 8 µg/mL (≈ 11.3 µM) | 8 µg/mL (≈ 11.3 µM) | 1 µg/mL (≈ 1.41 µM) | > 256 µg/mL | 4 µg/mL (≈ 5.65 µM) | 4 µg/mL (≈ 5.65 µM) | > 256 µg/mL | 
CC[C@H]1OC(=O)[C@H](C)[C@@H](OCCCc2cncnc2)[C@H](C)[C@@H](O[C@@H]2O[C@H](C)C[C@H](N(C)C)[C@H]2O)[C@](C)(OC)C[C@@H](C)/C(=N\O)[C@H](C)[C@@H](O)[C@]1(C)O | > 256 µg/mL | 2 µg/mL (≈ 2.76 µM) | 64 µg/mL (≈ 88.3 µM) | > 256 µg/mL | 8 µg/mL (≈ 11 µM) | 8 µg/mL (≈ 11 µM) | > 256 µg/mL | >16 | >16 | 16 µg/mL (≈ 22.1 µM) | 8 µg/mL (≈ 11 µM) | > 256 µg/mL | 1 µg/mL (≈ 1.38 µM) | > 256 µg/mL | 0.5 µg/mL (≈ 0.69 µM) | 2 µg/mL (≈ 2.76 µM) | > 256 µg/mL | 
CC[C@H]1OC(=O)[C@H](C)[C@@H](OC/C=C/c2cncnc2)[C@H](C)[C@@H](O[C@@H]2O[C@H](C)C[C@H](N(C)C)[C@H]2O)[C@](C)(OC)C[C@@H](C)C(=O)[C@H](C)[C@@H](O)[C@]1(C)O | > 256 µg/mL | 16 µg/mL (≈ 22.6 µM) | 128 µg/mL (≈ 181 µM) | > 256 µg/mL | > 256 µg/mL | > 256 µg/mL | 128 µg/mL (≈ 181 µM) |  |  | > 256 µg/mL | > 256 µg/mL | > 256 µg/mL | 8 µg/mL (≈ 11.3 µM) | > 256 µg/mL | 8 µg/mL (≈ 11.3 µM) | 16 µg/mL (≈ 22.6 µM) | > 256 µg/mL | 
CC[C@H]1OC(=O)[C@H](C)[C@@H](OCC#Cc2cncnc2)[C@H](C)[C@@H](O[C@@H]2O[C@H](C)C[C@H](N(C)C)[C@H]2O)[C@](C)(OC)C[C@@H](C)/C(=N\O)[C@H](C)[C@@H](O)[C@]1(C)O | > 256 µg/mL | > 256 µg/mL | > 256 µg/mL | > 256 µg/mL | > 256 µg/mL | > 256 µg/mL | > 256 µg/mL |  |  | > 256 µg/mL | > 256 µg/mL | > 256 µg/mL | > 256 µg/mL | > 256 µg/mL | > 256 µg/mL | > 256 µg/mL | > 256 µg/mL | 
CC[C@H]1OC(=O)[C@H](C)[C@@H](O/C=C\Cc2cncnc2)[C@H](C)[C@@H](O[C@@H]2O[C@H](C)C[C@H](N(C)C)[C@H]2O)[C@](C)(OC)C[C@@H](C)/C(=N\O)[C@H](C)[C@H]2OC(=O)O[C@@]21C | > 256 µg/mL | 0.125 µg/mL (≈ 0.167 µM) | 1 µg/mL (≈ 1.34 µM) | > 256 µg/mL | 0.5 µg/mL (≈ 0.668 µM) |  | > 256 µg/mL | 1024 | 1024 | 0.25 µg/mL (≈ 0.334 µM) | 0.25 µg/mL (≈ 0.334 µM) | 0.25 µg/mL (≈ 0.334 µM) | 0.032 µg/mL (≈ 0.0427 µM) | > 256 µg/mL | 0.016 µg/mL (≈ 0.0214 µM) | 0.125 µg/mL (≈ 0.167 µM) | > 256 µg/mL | Ratio (Staphylococcus hominis [18]): 1024; Ratio (Staphylococcus hominis [19]): 1024; Ratio [20]: 32; MIC (Staphylococcus aureus [21]): 0.25 µg/mL (≈ 0.334 µM); Ratio (Streptococcus pneumoniae [22]): 32; Ratio [23]: 32; Ratio (Streptococcus pneumoniae [24]): 32
CC[C@H]1OC(=O)[C@H](C)[C@@H](O[C@H]2C[C@@](C)(OC)[C@@H](O)[C@H](C)O2)[C@H](C)[C@@H](O[C@@H]2O[C@H](C)C[C@H](N(C)C)[C@H]2O)[C@](C)(O)C[C@@H](C)CN(C)[C@H](C)[C@@H](O)[C@]1(C)O [AZITHROMYCIN] | > 256 µg/mL | 8 µg/mL (≈ 10.7 µM) | 64 µg/mL (≈ 85.4 µM) | > 256 µg/mL | 1 µg/mL (≈ 1.34 µM) | 8 µg/mL (≈ 10.7 µM) | > 256 µg/mL |  |  | > 256 µg/mL | 8 µg/mL (≈ 10.7 µM) | > 256 µg/mL | 0.25 µg/mL (≈ 0.334 µM) | > 256 µg/mL | 0.125 µg/mL (≈ 0.167 µM) | 32 µg/mL (≈ 42.7 µM) | > 256 µg/mL | 
CC[C@H]1OC(=O)[C@H](C)[C@@H](OC/C=C/c2cncnc2)[C@H](C)[C@@H](O[C@@H]2O[C@H](C)C[C@H](N(C)C)[C@H]2O)[C@](C)(OC)C[C@@H](C)/C(=N\O)[C@H](C)[C@H]2OC(=O)O[C@@]21C | > 256 µg/mL | 4 µg/mL (≈ 5.34 µM) | 32 µg/mL (≈ 42.7 µM) | > 256 µg/mL | 8 µg/mL (≈ 10.7 µM) | 8 µg/mL (≈ 10.7 µM) | > 256 µg/mL |  |  | > 256 µg/mL | 4 µg/mL (≈ 5.34 µM) | > 256 µg/mL | 0.5 µg/mL (≈ 0.668 µM) | > 256 µg/mL | 0.125 µg/mL (≈ 0.167 µM) | 1 µg/mL (≈ 1.34 µM) | > 256 µg/mL | 
CC[C@H]1OC(=O)[C@H](C)[C@@H](OC/C=C/c2cncnc2)[C@H](C)[C@@H](O[C@@H]2O[C@H](C)C[C@H](N(C)C)[C@H]2O)[C@](C)(OC)C[C@@H](C)/C(=N\O)[C@H](C)[C@@H](O)[C@]1(C)O | > 256 µg/mL | 32 µg/mL (≈ 44.3 µM) | 128 µg/mL (≈ 177 µM) | > 256 µg/mL | > 256 µg/mL | > 256 µg/mL | > 256 µg/mL |  |  | > 256 µg/mL | > 256 µg/mL | > 256 µg/mL | 16 µg/mL (≈ 22.1 µM) | > 256 µg/mL | 8 µg/mL (≈ 11.1 µM) | 16 µg/mL (≈ 22.1 µM) | > 256 µg/mL | 
